# Laboratory results reported in paper PMC3344817 (ChemMedChem, 2011).
# Tests used:
# [1] = tested on: L1210 cells; assay: Cytotoxicity; format: cell-based, murine; settings: for RP (relative potency), L1210 cells: IC50 of 2 divided by IC50 of the compound; for IC50: Mus musculus, L1210, 48 h, read-out: IC50, L1210 cells
# [2] = tested on: Molt 4/C8 T-lymphocytes; assay: Cytotoxicity; format: cell-based, human; settings: for IC50: Homo sapiens, Molt4/C8, 72 h, read-out: IC50, Molt 4/C8 cells; for RP (relative potency), Molt 4/C8 cells: IC50 of 2 divided by IC50 of the compound
# [3] = tested on: CEM T-lymphocytes; assay: Cytotoxicity; format: cell-based, human; settings: IC50 of 2 divided by IC50 of the compound
# [4] = tested on: JURKAT; assay: CC50 by flow cytometry with propidium iodide, JURKAT; format: cell-based, human
# Outline: (§1)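 Non-adherent lymphoma/leukaemia cells in RPMI were given a range of test compound concentrations (DMSO solution) for 22 h at 37°C. Plasma membrane disruption was scored by flow cytometry with propidium iodide to derive CC50, and values are the mean of three independent experiments. SI = CC50 toward NIH-3T3 fibroblasts ÷ CC50 toward the given non-adherent line.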
# [5] = tested on: human tumor cell lines; assay: US National Cancer Institute human tumor cell line screen; format: cell-based; settings: 48 h; Figure 4
# [6] = tested on: Sup-T1; assay: CC50 by flow cytometry with propidium iodide, Sup-T1; format: cell-based, human
# Outline: as §1
# [7] = tested on: JURKAT, Nalm-6, SUP-T1, or CEM cells; assay: Flow cytometry analysis of apoptosis and necrosis; format: cell-based, human; settings: after 20 h; relative to the percentage at 8 h; four non-adherent cell lines
# Outline: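 Test compound was incubated with JURKAT, Nalm-6, SUP-T1 or CEM cells in RPMI. After 8 and 20 h, cells were stained with Annexin-V-FITC plus propidium iodide. Flow cytometry gave the percentages of apoptotic, necrotic and viable cells.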
# [8] = CC50 by flow cytometry with propidium iodide, NIH-3T3 fibroblasts; format: cell-based, murine; settings: mouse, NIH-3T3 fibroblasts (non-malignant)
# Outline: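 Adherent NIH-3T3 fibroblasts in DMEM received a range of test compound concentrations (DMSO solution) for 22 h at 37°C. CC50 was obtained by flow cytometry with propidium iodide, scoring plasma membrane disruption. Values are the mean of three independent experiments.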
# [9] = tested on: Nalm6; assay: CC50 by flow cytometry with propidium iodide, Nalm6; format: cell-based, human
# Outline: as §1
# [10] = tested on: CEM; assay: CC50 by flow cytometry with propidium iodide, CEM; format: cell-based, human; settings: CC50 toward NIH-3T3 fibroblasts / CC50 toward CEM
# Outline: as §1
# [11] = tested on: EL-4; assay: CC50 by flow cytometry with propidium iodide, EL-4; format: cell-based, murine
# Outline: as §1
SMILES,"RP (relative potency), L1210 cells [1]",IC50 [1] [nM],IC50 [2] [nM],"RP (relative potency), Molt 4/C8 cells [2]","RP (relative potency), CEM cells [3]",also measured
"O=C1C(=Cc2ccccc2)CN(C(=O)C=CC(=O)N2CC(=Cc3ccccc3)C(=O)C(=Cc3ccccc3)C2)CC1=Cc1ccccc1 [1 f, 1,4-Bis-(3,5-dibenzylidene-4-oxo-piperidin-1-yl)but-2-ene-1,4-dione]",0.3,28900 ± 2000,4400 ± 2950,1.8,0.2,
"O=C1C(=Cc2ccccc2)CN(C(=O)C(=O)N2CC(=Cc3ccccc3)C(=O)C(=Cc3ccccc3)C2)CC1=Cc1ccccc1 [Compound 1a, 1,2-Bis(3,5-dibenzylidene-4-oxo-piperidin-1-yl)ethane-1,2-dione]",1.8,4460 ± 230,460 ± 110,18,2.5,"SI (selectivity index), JURKAT ([4]; CC50 toward NIH-3T3 fibroblasts / CC50 toward JURKAT): 441; CC50 ([4]; Homo sapiens, Jurkat, 22 h, read-out: CC50, JURKAT): 29 nM; IC50 towards human tumor cell lines, comparison [5]: generally displays lower IC50 values than 1 b; SI (selectivity index), Sup-T1 ([6]; CC50 toward NIH-3T3 fibroblasts / CC50 toward Sup-T1): 33; CC50 ([6]; Homo sapiens, SUP-T1, 22 h, read-out: CC50, Sup-T1): 384 nM; apoptotic cells [7]: doubling; CC50 at 22 h [8]: 12800 nM; SI (selectivity index), Nalm6 ([9]; CC50 toward NIH-3T3 fibroblasts / CC50 toward Nalm6): 581; CC50 ([9]; Homo sapiens, NALM-6, 22 h, read-out: CC50, Nalm6): 22 nM; SI (selectivity index), CEM [10]: 376; SI (selectivity index), EL-4 ([11]; CC50 toward NIH-3T3 fibroblasts / CC50 toward EL-4): 412; CC50 ([11]; Mus musculus, EL4, 22 h, read-out: CC50, EL-4): 31 nM"
"O=C1C(=Cc2ccccc2)CN(C(=O)CC(=O)N2CC(=Cc3ccccc3)C(=O)C(=Cc3ccccc3)C2)CC1=Cc1ccccc1 [Compound 1b, 1,3-Bis-(3,5-dibenzylidene-4-oxo-piperidin-1yl)propane-1,3-dione]",6.5,1230 ± 380,70 ± 10,115,9.3,
"O=C1C(=Cc2ccccc2)CN(C(=O)CCC(=O)N2CC(=Cc3ccccc3)C(=O)C(=Cc3ccccc3)C2)CC1=Cc1ccccc1 [Compound 1c, 1,4-Bis-(3,5-dibenzylidene-4-oxo-piperidin-1-yl)butane-1,4-dione]",0.6,14000 ± 1200,570 ± 160,14,1.5,
"O=C1C(=Cc2ccccc2)CN(C(=O)CCCC(=O)N2CC(=Cc3ccccc3)C(=O)C(=Cc3ccccc3)C2)CC1=Cc1ccccc1 [Compound 1d, 1,5-Bis-(3,5-dibenzylidene-4-oxo-piperidin-1-yl)pentane-1,5-dione]",0.7,11500 ± 300,1610 ± 50,5.0,0.9,
"O=C1C(=Cc2ccccc2)CN(C(=O)CCCCCCC(=O)N2CC(=Cc3ccccc3)C(=O)C(=Cc3ccccc3)C2)CC1=Cc1ccccc1 [Compound 1e, 1,8-Bis-(3,5-dibenzylidene-4-oxo-piperidin-1-yl)octane-1,8-dione]",0.5,15300 ± 4200,1530 ± 540,5.3,0.8,
"O=C1C(=Cc2ccccc2)CN(C(=O)C#CC(=O)N2CC(=Cc3ccccc3)C(=O)C(=Cc3ccccc3)C2)CC1=Cc1ccccc1 [Compound 1g, 1,4-Bis-(3,5-dibezylidene-4-oxo-piperidin-1-yl)-but-2-yne-1,4-dione]",0.8,,,5.4,0.6,
"O=C1C(=Cc2ccccc2)CN(C(=O)C=CC=CC(=O)N2CC(=Cc3ccccc3)C(=O)C(=Cc3ccccc3)C2)CC1=Cc1ccccc1 [Compound 1h, 1,6-Bis-(3,5-dibenzylidene-4-oxo-piperidin-1-yl)-hexa-2,4-diene-1,6-dione]",0.1,79000 ± 10200,25100 ± 15800,0.3,0.1,
"O=C1C(=Cc2ccccc2)CN(C(=O)c2ccccc2C(=O)N2CC(=Cc3ccccc3)C(=O)C(=Cc3ccccc3)C2)CC1=Cc1ccccc1 [Compound 1i, 1,2-Bis-[(3,5-dibenzylidene-4-oxo-piperidin-1-yl)-1-carbonyl]benzene]",1.9,,,9.5,1.3,
"O=C1C(=Cc2ccccc2)CN(C(=O)c2cccc(C(=O)N3CC(=Cc4ccccc4)C(=O)C(=Cc4ccccc4)C3)c2)CC1=Cc1ccccc1 [Compound 1j, 1,3-Bis-[(3,5-dibenzylidene-4-oxo-piperidin-1-yl)-1-carbonyl]benzene]",0.1,,,0.7,0.1,
"N[C@@H](Cc1ccc(N(CCCl)CCCl)cc1)C(=O)O [Melphalan, reference compound]",,,3240 ± 790,,,
